This is an account of results in ChEMBL document CHEMBL4118106 (J Med Chem, 2018).

Data set [1] can be described thus: Inhibition of EGFP-fused MERS-CoV spike protein mediated cell-cell fusion between viral protein expressing human 293T cells and human HuH7 target cells after 4 hrs by inverted fluorescence microscopic analysis. On the set-up: species or system Middle East respiratory syndrome-related coronavirus. The procedure, abridged: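 Huh-7 target cells expressing DPP4 were seeded at 5 × 10^4/well and kept at 37 °C for 5 h. Inhibitors were added, then 293T effector cells co-expressing S protein and EGFP (1 × 10^4/well); 293T/EGFP-only cells served as negative control. After 4 h coculture at 37 °C, fused and unfused cells were counted by fluorescence microscopy.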

The nature of data set [2]: Binding affinity to NHR peptide HR1P in pH 7.2 phosphate buffer at 50 uM after 30 mins by CD spectroscopic method. A digest of the protocol:
(§1)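 Peptides were at 50 µM final in 50 mM PBS, pH 7.2. Equimolar HR1P/peptide mixtures were incubated at 25 °C for 30 min before CD scanning. α-Helicity was taken from [θ]222, where -33,000 deg cm2/dmol = 100% helix.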

The subject of the next data set is Calu-3. The data set is described as follows: Cytotoxicity against human Calu3 cells at 100 uM after 48 hrs by CCK-8 assay. The data set is classed as cell-based. The conditions noted are these: calu-3, 48 h. A digest of the protocol:
(§2)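 Cells (1 × 10^5 per well) were preincubated at 37 °C for 12 h, then given graded peptide concentrations. After 48 h at 37 °C, CCK-8 was added and absorbance at 450 nm was read 2 h later.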

The nature of data set [3]: Inhibition of MERS-CoV spike protein mediated cell-cell fusion between viral protein expressing human 293T cells and human HuH7 target cells assessed as decrease in pseudovirus infection preincubated with virus for 1 hr followed by HuH7 cells addition measured after 48 hrs by luciferase reporter gene assay. Set-up: species or system Middle East respiratory syndrome-related coronavirus. The procedure, abridged: (§3)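 Graded peptide concentrations were preincubated with luciferase-reporter pseudovirus bearing MERS-CoV S for 1 h at room temperature. The mixture was added to Huh-7 or Calu-3 cells, with medium refreshed at 12 h. After a further 48 h at 37 °C, luciferase was read. Values are from three independent experiments, mean ± SD.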
On the technique in general: Reporter assays use an easily measured gene product as a stand-in for the process of interest.

Data set [4] is described as follows: Cytotoxicity against human HuH7 cells after 48 hrs by CCK-8 assay. In kind it is cell-based, Huh-7. A digest of the protocol:
as §2
In general terms: Formazan colour is commonly taken as a measure of viable cells.

Data set [5] is described as follows: Inhibition of MERS-CoV spike protein mediated cell-cell fusion between viral protein expressing human 293T cells and human Calu3 target cells assessed as decrease in pseudovirus infection preincubated with virus for 1 hr followed by HuH7 cells addition measured after 48 hrs by luciferase reporter gene assay. On the set-up: species or system Middle East respiratory syndrome-related coronavirus. A digest of the protocol: as §3

A short description of data set [6]: Binding affinity to NHR peptide HR1P in pH 7.2 phosphate buffer assessed as thermal unfolding transition at 50 uM after 30 mins by CD spectroscopic method. A digest of the protocol: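 Equimolar HR1P/peptide mixtures, 50 µM final in 50 mM PBS pH 7.2, were preincubated at 25 °C for 30 min. Thermal denaturation was followed by CD at 222 nm over a 10–90 °C gradient at 2 °C/min.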

Data set [7] can be described thus: Binding affinity to NHR peptide HR1P in pH 7.2 phosphate buffer at 250 uM after 30 mins by sedimentation velocity analysis. The procedure, abridged:
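HR1P/peptide mixtures at 250 µM in 50 mM PBS were incubated at 25 °C for 30 min. After an initial scan at 3000 rpm for 10 min, sedimentation velocity was run at 60,000 rpm, 280 nm, 20 °C, for 7 h. Weight-averaged molecular weights were obtained by fitting.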

Data set [8] in a line: Binding affinity to NHR peptide HR1P in pH 7.2 phosphate buffer at 200 uM after 30 mins by N-PAGE analysis. A digest of the protocol:
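Stapled peptide and HR1P, each 200 µM (in 50 mM PBS or ddH2O), were incubated together at 25 °C for 30 min. Samples in Tris-glycine native sample buffer were run on an 18% Tris-glycine gel (pH 8.3 buffer) at 120 V for 3 h at room temperature and stained with Coomassie blue R250.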

The nature of data set [9]: Binding affinity to NHR peptide HR1P in pH 7.2 phosphate buffer assessed as formation of alpha-helical complex at 50 uM after 30 mins by CD spectroscopic method. A digest of the protocol: as §1
[10] abbreviates: Middle East respiratory syndrome-related coronavirus.

The source made the active and inactive calls. The rule behind the calls is not given here. Where a SMILES comes first, the peptide text is derived from it. Bridges are numbered along the chain shown (N, C = ends). [ ]: non-standard residue; d: D form. S5 = C=CCCC[C@](C)(N)C(=O)O; Nle = CCCC[C@H](N)C(=O)O

Turning to `CSCC[C@@H]1NC(=O)[C@H](CCC(=O)O)NC(=O)[C@H](Cc2ccc(O)cc2)NC(=O)[C@@](C)(NC(=O)[C@H](CC(C)C)NC(=O)[C@H](CC(=O)O)NC(=O)[C@H](CC(C)C)NC(C)=O)CCC/C=C\CCC[C@@](C)(C(=O)N[C@@H](CO)C(=O)N[C@@H](CC(C)C)C(=O)N[C@@H](CCC(N)=O)C(=O)N[C@@H](CCC(N)=O)C(=O)N[C@H](C(=O)N[C@H](C(=O)N[C@@H](CCCCN)C(=O)N[C@@H](C)C(=O)N[C@@H](CC(C)C)C(=O)N[C@@H](CC(N)=O)C(=O)N[C@@H](CCC(=O)O)C(=O)N[C@@H](CO)C(=O)N[C@@H](Cc2ccc(O)cc2)C(N)=O)C(C)C)C(C)C)NC1=O`, the EC50 in data set [1] was more than 50 µM. In addition, in data set [2], the outcome was inactive.

In data set [1], `CSCC[C@H](NC(=O)[C@H](CCC(=O)O)NC(=O)[C@]1(C)CCC/C=C\CCC[C@](C)(NC(C)=O)C(=O)N[C@@H](CC(=O)O)C(=O)N[C@@H](CC(C)C)C(=O)N[C@@H]([C@@H](C)O)C(=O)N1)C(=O)N[C@@H](CC(C)C)C(=O)N[C@@H](CO)C(=O)N[C@@H](CC(C)C)C(=O)N[C@@H](CCC(N)=O)C(=O)N[C@@H](CCC(N)=O)C(=O)N[C@H](C(=O)N[C@H](C(=O)N[C@@H](CCCCN)C(=O)N[C@@H](C)C(=O)N[C@@H](CC(C)C)C(=O)N[C@@H](CC(N)=O)C(=O)N[C@@H](CCC(=O)O)C(=O)N[C@@H](CO)C(=O)N[C@@H](Cc1ccc(O)cc1)C(N)=O)C(C)C)C(C)C` displayed an EC50 of more than 50 µM. Besides, the outcome in data set [2] was inactive.

For the compound `CCCC[C@H](NC(=O)[C@H](CCC(=O)O)NC(=O)[C@H](Cc1ccc(O)cc1)NC(=O)[C@@H](NC(=O)[C@H](CC(C)C)NC(=O)[C@H](CC(=O)O)NC(=O)[C@H](CC(C)C)NC(C)=O)[C@@H](C)O)C(=O)N[C@@H](CC(C)C)C(=O)N[C@@H](CO)C(=O)N[C@@H](CC(C)C)C(=O)N[C@@H](CCC(N)=O)C(=O)N[C@@]1(C)CCC/C=C\CCC[C@@](C)(C(=O)N[C@@H](CC(C)C)C(=O)N[C@@H](CC(N)=O)C(=O)N[C@@H](CCC(=O)O)C(=O)N[C@@H](CO)C(=O)N[C@@H](Cc2ccc(O)cc2)C(N)=O)NC(=O)[C@H](CCCCN)NC(=O)[C@H](C(C)C)NC(=O)[C@H](C(C)C)NC1=O` (Ac-LDLTYE[Nle]LSLQ[S5]VVK[S5]LNESY-NH2; staple (Z) 12-16), the Activity result in the data set with Calu-3 was “Non-Toxic”. The EC50 in data set [3] was found to be 2.8 µM; in data set [5], 2.57 µM; in data set [1] it was 0.63 µM. This compound also came in with a CC50 at 48 h in data set [4] of more than 100 µM.

`CC[C@H](C)[C@H](NC(=O)[C@H](Cc1ccc(O)cc1)NC(=O)[C@H](CO)NC(=O)[C@H](CCC(=O)O)NC(=O)[C@H](CCC(=O)O)NC(=O)[C@H](CC(C)C)NC(=O)[C@H](CCCCN)NC(=O)[C@H](CCCCN)NC(=O)[C@@H](NC(=O)[C@@H](NC(=O)[C@H](CCC(=O)O)NC(=O)[C@H](CCC(=O)O)NC(=O)[C@H](CC(C)C)NC(=O)[C@H](CCCCN)NC(=O)[C@H](CCCCN)NC(=O)[C@H](CCSC)NC(=O)[C@H](CCC(=O)O)NC(=O)[C@H](Cc1ccc(O)cc1)NC(=O)[C@H](CCC(=O)O)NC(=O)[C@H](CC(C)C)NC(=O)[C@H](CC(=O)O)NC(=O)[C@H](CC(C)C)NC(=O)[C@H](CC(C)C)NC(=O)[C@@H](NC(=O)[C@@H](NC(=O)[C@H](CC(N)=O)NC(=O)[C@@H](NC(=O)[C@H](CCC(N)=O)NC(=O)[C@@H](NC(=O)[C@H](CC(C)C)NC(=O)[C@H](CO)NC(C)=O)[C@@H](C)O)[C@@H](C)CC)[C@@H](C)O)[C@@H](C)O)C(C)C)C(C)C)C(=O)N[C@@H](CC(=O)O)C(=O)N[C@@H](CC(C)C)C(=O)N[C@@H](CCCCN)C(=O)N[C@@H](CCC(=O)O)C(=O)N[C@@H](CC(C)C)C(N)=O`: the figures for the EC50 in data set [3] (setting [10]) and in [1] were 1.07 µM and 0.75 µM, respectively. In [4], this compound showed a 50% cytotoxic concentration (CC50) at 48 h of more than 100 µM.

For `CSCC[C@H](NC(=O)[C@H](CCC(=O)O)NC(=O)[C@H](Cc1ccc(O)cc1)NC(=O)[C@@H](NC(=O)[C@H](CC(C)C)NC(=O)[C@H](CC(=O)O)NC(=O)[C@H](CC(C)C)NC(C)=O)[C@@H](C)O)C(=O)N[C@@H](CC(C)C)C(=O)N[C@@H](CO)C(=O)N[C@@H](CC(C)C)C(=O)N[C@@H](CCC(N)=O)C(=O)N[C@@]1(C)CCC/C=C\CCC[C@@](C)(C(=O)N[C@@H](CC(C)C)C(=O)N[C@@H](CC(N)=O)C(=O)N[C@@H](CCC(=O)O)C(=O)N[C@@H](CO)C(=O)N[C@@H](Cc2ccc(O)cc2)C(N)=O)NC(=O)[C@H](CCCCN)NC(=O)[C@H](C(C)C)NC(=O)[C@H](C(C)C)NC1=O` (Ac-LDLTYEMLSLQ[S5]VVK[S5]LNESY-NH2; staple (Z) 12-16), the Activity entry in the data set on Calu-3 was “Non-Toxic”; in data set [9] it was 35.5%. The EC50 was found to be 3.03 µM in data set [3] (setting [10]), 2.21 µM in data set [5] (setting [10]) and 0.26 µM in [1]. The CC50 at 48 h in data set [4] is more than 100 µM. The Tm in [6] worked out at 71.1 °C. For the same compound, the result in data set [7] and in data set [8] was Active.

For `CSCC[C@H](NC(=O)[C@H](CCC(=O)O)NC(=O)[C@H](Cc1ccc(O)cc1)NC(=O)[C@@H](NC(=O)[C@H](CC(C)C)NC(=O)[C@H](CC(=O)O)NC(=O)[C@H](CC(C)C)NC(C)=O)[C@@H](C)O)C(=O)N[C@@H](CC(C)C)C(=O)N[C@@]1(C)CCC/C=C/CCC[C@@](C)(C(=O)N[C@H](C(=O)N[C@@H](CCCCN)C(=O)N[C@@H](C)C(=O)N[C@@H](CC(C)C)C(=O)N[C@@H](CC(N)=O)C(=O)N[C@@H](CCC(=O)O)C(=O)N[C@@H](CO)C(=O)N[C@@H](Cc2ccc(O)cc2)C(N)=O)C(C)C)NC(=O)[C@H](CCC(N)=O)NC(=O)[C@H](CCC(N)=O)NC(=O)[C@H](CC(C)C)NC1=O` (Ac-LDLTYEML[S5]LQQ[S5]VKALNESY-NH2; staple (E) 9-13), the EC50 in data set [1] was more than 50 µM. Further, in [2], the outcome was inactive.

Compound `CSCC[C@@H]1NC(=O)[C@H](CCC(=O)O)NC(=O)[C@@](C)(NC(=O)[C@@H](NC(=O)[C@H](CC(C)C)NC(=O)[C@H](CC(=O)O)NC(=O)[C@H](CC(C)C)NC(C)=O)[C@@H](C)O)CCC/C=C\CCC[C@@](C)(C(=O)N[C@@H](CC(C)C)C(=O)N[C@@H](CCC(N)=O)C(=O)N[C@@H](CCC(N)=O)C(=O)N[C@H](C(=O)N[C@H](C(=O)N[C@@H](CCCCN)C(=O)N[C@@H](C)C(=O)N[C@@H](CC(C)C)C(=O)N[C@@H](CC(N)=O)C(=O)N[C@@H](CCC(=O)O)C(=O)N[C@@H](CO)C(=O)N[C@@H](Cc2ccc(O)cc2)C(N)=O)C(C)C)C(C)C)NC(=O)[C@H](CC(C)C)NC1=O` yielded an EC50 in data set [1] of 7.14 µM. Moreover, the Tm in data set [6] lay within 56.6 to 66.6 °C.

As for `CSCC[C@H](NC(=O)[C@H](CCC(=O)O)NC(=O)[C@H](Cc1ccc(O)cc1)NC(=O)[C@@H](NC(=O)[C@H](CC(C)C)NC(=O)[C@H](CC(=O)O)NC(=O)[C@H](CC(C)C)NC(C)=O)[C@@H](C)O)C(=O)N[C@@H](CC(C)C)C(=O)N[C@@H](CO)C(=O)N[C@@H](CC(C)C)C(=O)N[C@@H](CCC(N)=O)C(=O)N[C@@H](CCC(N)=O)C(=O)N[C@H](C(=O)N[C@H](C(=O)N[C@@H](CCCCN)C(=O)N[C@@]1(C)CCC/C=C\CCC[C@@](C)(C(=O)N[C@@H](Cc2ccc(O)cc2)C(N)=O)NC(=O)[C@H](CCC(=O)O)NC(=O)[C@H](CC(N)=O)NC(=O)[C@H](CC(C)C)NC1=O)C(C)C)C(C)C`, the Activity result in the data set on Calu-3 is “Non-Toxic”; in data set [9] it was 45.6%. Further, the EC50 in data set [3] (setting [10]) stood at 0.97 µM; in data set [5] (setting [10]), 1.58 µM; in [1] it was 0.33 µM. Besides, the CC50 at 48 h in data set [4] was more than 100 µM. For the same compound, the Tm in data set [6] was 76.4 °C. Besides, the result in data set [7] and in data set [8] was Active.

What is called EC50 is the concentration at which the effect is half-maximal. What is called CC50 is the concentration that lowers cell viability or growth by half. Low values mean greater toxicity to the cells, high ones lower toxicity to the cells. As a reminder, the Tm is the temperature at the midpoint of the melting transition.
